Results reported in ChEMBL document CHEMBL4373698, “Biosynthesis of Nonimmunosuppressive FK506 Analogues with Antifungal Activity” (J Nat Prod, 2019).
In brackets after ≈: the same amount, converted by molar mass. Activity calls are given as the source filed them. The calls are words filed in the database; no cut-off is given here.

Legend:
Candida albicans [1] = assay: Antifungal activity against Candida albicans SC5314; assay type: functional, organism-based
Summary of the method: (§1)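 SC5314 grown in YPD at 30 °C for 16 h, washed twice and resuspended in PBS. Seeded at 1.25 × 10^5 cells per well in 100% FBS with 2-fold dilutions from 10 μg/mL; 37 °C, 24 h. XTT (500 μg/mL in PBS, menadione final 10 μM) added, 2 h at 37 °C in the dark; OD490 read; IC50.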

Aspergillus fumigatus [2] = assay: Antifungal activity against Aspergillus fumigatus Af293; assay type: functional, organism-based
Summary of the method: (§2)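 Af293 conidia at 10^5/mL in RPMI (8.4 g/L RPMI1640, 34.5 g/L MOPS, 20 g/L dextrose, pH 7) per EUCAST broth microdilution; 2-fold serial dilutions from 10 μg/mL; 35 °C, 48 h; OD600 read. % growth versus no-inhibitor wells after medium-only background subtraction; IC50 derived from growth curves.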

[3] = Immunosuppressive activity against […] mouse CD4-positive T cells assessed as inhibition of CD3/CD28-induced cell proliferation
Summary of the method: (§3)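 Spleen cells from 6–8-week B6J mice, red cells lysed; CD4+ T cells labelled with CellTrace Violet at isolation. Stimulated with anti-CD3/CD28 beads with compound for 72 h; stained for CD4 and CD44 plus near-IR live/dead dye; proliferation read by flow cytometry; IC50 from curves.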

Cryptococcus neoformans [4] = assay: Antifungal activity against Cryptococcus neoformans H99; assay type: functional, organism-based; conditions: var grubii H99
Summary of the method: (§4)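 H99 grown in YPD at 30 °C for 20 h, then seeded at OD600 0.01 in RPMI-MOPS-dextrose pH 7 (EUCAST microdilution). Analogues added as 2-fold dilutions from 10 μg/mL; 37 °C, 48 h; OD600 read. Growth expressed relative to no-inhibitor wells after background subtraction; IC50 calculated.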

Cryptococcus neoformans [5] = assay: Antifungal activity against Cryptococcus neoformans H99 after 48 hrs by EUCAST-based microdilution assay; assay type: functional, organism-based; conditions: var grubii H99 ; summary of the method: as §4
[6] = Immunosuppressive activity against […] mouse CD4-positive T cell cells assessed as inhibition of CD3/CD28-induced cell proliferation after 72 hrs by FACS analysis; summary of the method: as §3
Aspergillus fumigatus [7] = assay: Antifungal activity against Aspergillus fumigatus Af293 after 48 hrs by EUCAST-based microdilution assay; assay type: functional, organism-based; conditions: Af293, 48 h; summary of the method: as §2
Candida albicans [8] = assay: Antifungal activity against Candida albicans SC5314 after 24 hrs by XTT assay; assay type: functional, organism-based; conditions: SC5314, 24 h; summary of the method: as §1
Cryptococcus neoformans [9] = assay: Synergistic antifungal activity against Cryptococcus neoformans H99 in presence of 1.25 ug/ml fluconazole after 48 hrs by checker board assay; assay type: functional, organism-based; conditions: var grubii H99 
Cryptococcus neoformans [10] = assay: Antifungal activity against Cryptococcus neoformans harboring frr1 deletion mutant at 30 ug/ml; assay type: functional, organism-based
Cryptococcus neoformans [11] = assay: Synergistic antifungal activity against Cryptococcus neoformans H99 assessed as FIC index in presence of fluconazole after 48 hrs by checker board assay; assay type: functional, var grubii H99
Summary of the method: (§5)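 Checkerboard with fluconazole: H99 grown overnight in YPD at 30 °C, seeded at OD600 0.01 in RPMI 1640 per EUCAST. Test agent 2-fold serially diluted. FIC index calculated per strain; ≤0.5 synergy, >0.5–1.0 additive, >1.0–2.0 no interaction, >2.0 antagonism.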

Cryptococcus neoformans [12] = assay: Synergistic antifungal activity against Cryptococcus neoformans H99 in presence of 2.5 ug/ml fluconazole after 48 hrs by checker board assay; assay type: functional, organism-based; conditions: var grubii H99 
Cryptococcus neoformans [13] = assay: Synergistic antifungal activity against Cryptococcus neoformans H99 assessed as FIC index in presence of fluconazole; assay type: functional, var grubii H99; summary of the method: as §5

IC50 (Cryptococcus neoformans [5]) | IC50 (Aspergillus fumigatus [7]) | SMILES | IC50 [6] | IC50 (Candida albicans [8]) | other results
– | – | C=CC[C@@H]1/C=C(\C)C[C@H](C)C[C@H](OC)[C@H]2O[C@@](O)(CC(=O)N3CCCC[C@H]3C(=O)O[C@H](/C(C)=C/[C@@H]3CC[C@@H](O)[C@H](O)C3)[C@H](C)[C@@H](O)CC1=O)[C@H](C)C[C@@H]2OC | – | – | IC50 (Candida albicans [1]): 2.8 µg/mL (≈ 3.6 µM); IC50 (Aspergillus fumigatus [2]): 29.8 µg/mL (≈ 38.4 µM); IC50 [3]: 15.1 ng/mL (≈ 0.0194 µM); IC50 (Cryptococcus neoformans [4]): 0.154 µg/mL (≈ 0.198 µM)
221 µg/mL (≈ 290 µM) | > 50 µg/mL | C=CC[C@@H]1/C=C(\C)C[C@H](C)C[C@H](OC)[C@H]2O[C@@](O)(CC(=O)N3CCC[C@H]3C(=O)O[C@H](/C(C)=C/[C@@H]3CC[C@@H](O)[C@H](O)C3)[C@H](C)[C@@H](O)CC1=O)[C@H](C)C[C@@H]2OC | 0.886 µg/mL (≈ 1.16 µM) | 3440 µg/mL (≈ 4520 µM) | –
0.151 µg/mL (≈ 0.191 µM) | 14.1 µg/mL (≈ 17.8 µM) | CCC[C@@H]1/C=C(\C)C[C@H](C)C[C@H](OC)[C@H]2O[C@@](O)(CC(=O)N3CCCC[C@H]3C(=O)O[C@H](/C(C)=C/[C@@H]3CC[C@@H](O)[C@H](OC)C3)[C@H](C)[C@@H](O)CC1=O)[C@H](C)C[C@@H]2OC | 0.0255 µg/mL (≈ 0.0323 µM) | 0.817 µg/mL (≈ 1.03 µM) | –
54.5 µg/mL (≈ 72.7 µM) | > 50 µg/mL | CO[C@H]1C[C@@H](C)C/C(C)=C/[C@@H](C)C(=O)C[C@H](O)[C@@H](C)[C@@H](/C(C)=C/[C@@H]2CC[C@@H](O)[C@H](O)C2)OC(=O)[C@@H]2CCCCN2C(=O)C[C@]2(O)O[C@H]1[C@@H](OC)C[C@H]2C | 3.38 µg/mL (≈ 4.5 µM) | 837 µg/mL (≈ 1120 µM) | –
0.033 µg/mL (≈ 0.0417 µM) | 0.415 µg/mL (≈ 0.524 µM) | CCC[C@@H]1/C=C(\C)C[C@H](C)C[C@H](OC)[C@H]2O[C@@](O)(C(=O)C(=O)N3CCCC[C@H]3C(=O)O[C@H](/C(C)=C/[C@@H]3CC[C@@H](O)[C@H](O)C3)[C@H](C)[C@@H](O)CC1=O)[C@H](C)C[C@@H]2OC | 0.00172 µg/mL (≈ 0.00218 µM) | 0.059 µg/mL (≈ 0.0745 µM) | –
– | – | C=CC[C@@H]1/C=C(\C)C[C@H](C)C[C@H](OC)[C@H]2O[C@@](O)(C(=O)C(=O)N3CCCC[C@H]3C(=O)O[C@H](/C(C)=C/[C@@H]3CC[C@@H](O)[C@H](OC)C3)[C@H](C)[C@@H](O)CC1=O)[C@H](C)C[C@@H]2OC [TACROLIMUS ANHYDROUS] | – | – | IC50 (Candida albicans [1]): 0.005 µg/mL (≈ 0.00622 µM); IC50 (Aspergillus fumigatus [2]): 0.015 µg/mL (≈ 0.0187 µM); IC50 [3]: 0.027 ng/mL (≈ 3.36e-05 µM); fractional inhibitory concentration index (FICI) (Cryptococcus neoformans [13]): 0.38; IC50 (Cryptococcus neoformans [4]): 0.001 µg/mL (≈ 0.00124 µM)
– | – | C=CC[C@@H]1/C=C(\C)C[C@H](C)C[C@H](OC)[C@H]2O[C@@](O)(C(=O)C(=O)N3CCCC[C@H]3C(=O)O[C@H](/C(C)=C/[C@@H]3CC[C@@H](O)[C@H](O)C3)[C@H](C)[C@@H](O)CC1=O)[C@H](C)C[C@@H]2OC | – | – | IC50 (Candida albicans [1]): 0.106 µg/mL (≈ 0.134 µM); IC50 (Aspergillus fumigatus [2]): 0.165 µg/mL (≈ 0.209 µM); IC50 [3]: 0.246 ng/mL (≈ 0.000311 µM); IC50 (Cryptococcus neoformans [4]): 0.005 µg/mL (≈ 0.00633 µM)
– | – | C=CC[C@@H]1/C=C(\C)C[C@H](C)C[C@H](OC)[C@H]2O[C@@](O)(CC(=O)N3CCCC[C@H]3C(=O)O[C@H](/C(C)=C/[C@@H]3CC[C@@H](O)[C@H](OC)C3)[C@H](C)[C@@H](O)CC1=O)[C@H](C)C[C@@H]2OC | – | – | IC50 (Candida albicans [1]): 0.963 µg/mL (≈ 1.22 µM); IC50 (Aspergillus fumigatus [2]): 24.2 µg/mL (≈ 30.6 µM); IC50 [3]: 0.513 ng/mL (≈ 0.000649 µM); IC50 (Cryptococcus neoformans [4]): 0.036 µg/mL (≈ 0.0456 µM)
– | – | CC[C@@H]1/C=C(\C)C[C@H](C)C[C@H](OC)[C@H]2O[C@@](O)(C(=O)C(=O)N3CCCC[C@H]3C(=O)O[C@H](/C(C)=C/[C@@H]3CC[C@@H](O)[C@H](OC)C3)[C@H](C)[C@@H](O)CC1=O)[C@H](C)C[C@@H]2OC [ASCOMYCIN] | – | – | fractional inhibitory concentration index (FICI) (Cryptococcus neoformans [11]): 0.5
8.85 µg/mL (≈ 11.4 µM) | > 50 µg/mL | CCC[C@@H]1/C=C(\C)C[C@H](C)C[C@H](OC)[C@H]2O[C@@](O)(CC(=O)N3CCCC[C@H]3C(=O)O[C@H](/C(C)=C/[C@@H]3CC[C@@H](O)[C@H](O)C3)[C@H](C)[C@@H](O)CC1=O)[C@H](C)C[C@@H]2OC | 0.0459 µg/mL (≈ 0.059 µM) | 4.26 µg/mL (≈ 5.48 µM) | –
0.027 µg/mL (≈ 0.0347 µM) | 12.2 µg/mL (≈ 15.7 µM) | CC[C@@H]1/C=C(\C)C[C@H](C)C[C@H](OC)[C@H]2O[C@@](O)(C(=O)C(=O)N3CCCC[C@H]3C(=O)O[C@H](/C(C)=C/[C@@H]3CC[C@@H](O)[C@H](O)C3)[C@H](C)[C@@H](O)CC1=O)[C@H](C)C[C@@H]2OC | 0.00327 µg/mL (≈ 0.00421 µM) | 0.079 µg/mL (≈ 0.102 µM) | –

SMILES | IC50 (Cryptococcus neoformans [5]) | IC50 (Aspergillus fumigatus [7]) | IC50 [6] | IC50 (Candida albicans [8]) | other results
CO[C@H]1C[C@@H](C)C/C(C)=C/[C@@H](C)C(=O)C[C@H](O)[C@@H](C)[C@@H](/C(C)=C/[C@@H]2CC[C@@H](O)[C@H](OC)C2)OC(=O)[C@@H]2CCCCN2C(=O)C[C@]2(O)O[C@H]1[C@@H](OC)C[C@H]2C | 2.47 µg/mL (≈ 3.23 µM) | 230 µg/mL (≈ 302 µM) | 1.98 µg/mL (≈ 2.6 µM) | 6.07 µg/mL (≈ 7.95 µM) | IC50 (Cryptococcus neoformans [9]): 0.125 µg/mL; Activity (Cryptococcus neoformans [10]): inactive; fractional inhibitory concentration index (FICI) (Cryptococcus neoformans [11]): 0.5
CC[C@@H]1/C=C(\C)C[C@H](C)C[C@H](OC)[C@H]2O[C@@](O)(CC(=O)N3CCCC[C@H]3C(=O)O[C@H](/C(C)=C/[C@@H]3CC[C@@H](O)[C@H](OC)C3)[C@H](C)[C@@H](O)CC1=O)[C@H](C)C[C@@H]2OC | 0.355 µg/mL (≈ 0.456 µM) | 7.82 µg/mL (≈ 10.1 µM) | 0.025 µg/mL (≈ 0.0321 µM) | 0.662 µg/mL (≈ 0.851 µM) | IC50 (Cryptococcus neoformans [12]): 0.031 µg/mL; Activity (Cryptococcus neoformans [10]): inactive; fractional inhibitory concentration index (FICI) (Cryptococcus neoformans [11]): 0.19
CC[C@@H]1/C=C(\C)C[C@H](C)C[C@H](OC)[C@H]2O[C@@](O)(CC(=O)N3CCCC[C@H]3C(=O)O[C@H](/C(C)=C/[C@@H]3CC[C@@H](O)[C@H](O)C3)[C@H](C)[C@@H](O)CC1=O)[C@H](C)C[C@@H]2OC | 3.3 µg/mL (≈ 4.32 µM) | 307 µg/mL (≈ 402 µM) | 0.258 µg/mL (≈ 0.338 µM) | 2.85 µg/mL (≈ 3.73 µM) | IC50 (Cryptococcus neoformans [9]): 0.0625 µg/mL; Activity (Cryptococcus neoformans [10]): inactive; fractional inhibitory concentration index (FICI) (Cryptococcus neoformans [11]): 0.19
